Measured values collected from several papers.
Compare with care: the assays were run in different laboratories.
Target: MAP/microtubule affinity-regulating kinase 3 (MARK3, Homo sapiens, UniProt P27448)

| effect on | action | technique | concentration | quantity | value | Compound |
| --- | --- | --- | --- | --- | --- | --- |
| binding |  |  | 1 µM | remaining binding | 104% | COc1ccc2oc(-c3ccc4nc(N)oc4c3)c/c(=N\c3ccccc3NC(=O)CCN)c2c1 |
| cell-free assay |  | competition with immobilised ligand | 25 µM | remaining binding | 78% | N#Cc1ccc(NC(=O)Nc2ccccc2)cc1 |
| binding |  | competition with immobilised ligand | 0.5 µM | remaining binding | 91% | CCCCC(=O)Nc1ccc(-c2ccc3ncn(CCC)c(=O)c3c2)cn1 |
| binding |  |  | 0.1 µM | remaining binding | 100% | C1=C/COCc2cc(ccc2OCCN2CCCC2)Nc2nccc(n2)-c2cccc(c2)COC/1 |
| enzyme activity | inhibitor |  | 0.1 µM | inhibition | -0.763% | Cc1cc(O)c(-c2ccc([C@@H](C)CN(C)C)cc2)c2c1[nH]c(=O)c1sccc12 |
| binding |  |  | 1 µM | remaining binding | 97% | Cc1ccc(NC(=O)c2ccnc(C(F)(F)F)c2)cc1-c1cc(OCCO)nc(N2CCOCC2)c1 |
| enzyme activity | inhibitor |  | 1 µM | inhibition | 0% | CC#CC(=O)N1CCC[C@H]1c1nc(-c2ccc(C(=O)Nc3ccccn3)cc2)c2c(N)nccn12 |
| enzyme activity | inhibitor |  | 1 µM | activity vs control | 120% | CC(C)S(=O)(=O)c1ccc2nccc(Nc3ccc4sc(C5CCCC5)nc4c3)c2c1 |
| binding |  |  | 1 µM | remaining binding | 43% | CN1CCN(C(=O)c2ccc(NC(=O)Nc3ccc(N(C)c4ccnc(Nc5ccc(CS(C)(=O)=O)cc5)n4)cc3)cc2)CC1 |
| enzyme activity | inhibitor |  | 1 µM | inhibition | 95% | CO[C@@H]1[C@H](N(C)C(=O)c2ccccc2)C[C@H]2O[C@]1(C)n1c3ccccc3c3c4c(c5c6ccccc6n2c5c31)C(=O)NC4 |
| cell-free assay |  |  | 1 µM | remaining signal | 42% | C#Cc1cnc(Nc2ccnc(CO)c2)nc1Nc1ccccc1S(C)(=O)=NC#N (centres unmarked) |
